The source of these data is ChEMBL document CHEMBL1130127, “Synthesis, photophysical properties, in vivo photosensitizing efficacy, and human serum albumin binding properties of some novel bacteriochlorins” (J Med Chem, 1997).

Data set [1] relates to Mus musculus. Nature of the data set: The compound was tested in vivo for photosensitizing efficacy in DBA/2 Mice transplanted with SMT/F tumors and the activity is expressed as % response (26-30 days) 3 hours post injection at 5.0 mg/kg concentration; No response. The format is functional, organism-based. The arrangement: dose 5 mg/kg. In a few lines: (§1)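 Female DBA/2 HA-DD mice, 5-7 weeks old. A 1 mm SMT-F tumor piece from a donor was trocar-implanted subcutaneously in the axilla. At about 5 mm tumor diameter, sensitizer in 1% Tween 80/water was given iv; dose was based on extinction coefficient. At 3 or 24 h after injection, restrained mice had the tumor lit with 135 J/cm2 laser light at the in vivo long-wavelength maximum. Tumor response was followed to day 30; six mice/group.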

Data set [2] has as its system Mus musculus. Nature of the data set: The compound was tested in vivo for photosensitizing efficacy in DBA/2 Mice transplanted with SMT/F tumors and the activity is expressed as % response (16-20 days) 3 hours post injection at 5.0 mg/kg concentration; No response. The format is functional, organism-based. More on the design: dose 5 mg/kg. In outline:
as §1

Another data set addresses Albumin (Homo sapiens, UniProt P02768). Kind of data set: Binding affinity against Human serum albumin(Site I). In a few lines:
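Fluorometric titration: HSA and sensitizer fixed at 1 × 10^-6 mol/L. Site probe varied 4 × 10^-7 to 2 × 10^-6 mol/L: DNSA for site I, read at 472 nm; DP for site II, read at 476 nm; excitation 340 nm. Incubated 4 °C, pH 7.0, 4 h, dark. Bound probe taken from standard curves of free probe (water) and HSA-bound probe (2.5 × 10^-5 mol/L HSA).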

Data set [3] has as its system Mus musculus. Nature of the data set: The compound was tested in vivo for photosensitizing efficacy in DBA/2 Mice at (1-5 days) 3 hours post injection at 5.0 mg/kg concentration; No response. Format: functional, organism-based. More on the design: dose 5 mg/kg. In outline:
as §1

For data set [4], the system named is Mus musculus. Nature of the data set: The compound was tested in vivo for photosensitizing efficacy in DBA/2 Mice transplanted with SMT/F tumors and the activity is expressed as % response (6-10 days) 3 hours post injection at 5.0 mg/kg concentration; No response. The format is functional, organism-based. The arrangement: dose 5 mg/kg. In a few lines: as §1

Data set [5] concerns Mus musculus. Nature of the data set: The compound was tested in vivo for photosensitizing efficacy in DBA/2 Mice transplanted with SMT/F tumors and the activity is expressed as % response (11-15 days) 3 hours post injection at 5.0 mg/kg concentration; No response. Format: functional, organism-based. More on the design: dose 5 mg/kg. In outline:
as §1

Data set [6] relates to Mus musculus. Kind of data set: The compound was tested in vivo for photosensitizing efficacy in DBA/2 Mice transplanted with SMT/F tumors and the activity is expressed as % response (21-25 days) 3 hours post injection at 5.0 mg/kg concentration; No response. The format is functional, organism-based. More on the design: dose 5 mg/kg. In outline:
as §1

For data set [7], the system named is Mus musculus. Kind of data set: The compound was tested in vivo for photosensitizing efficacy in DBA/2 Mice transplanted with SMT/F tumors and the activity is expressed as % response at ( 21-25 days) 24 hours post injection at 5.0 mg/kg concentration. The format is functional, organism-based. The arrangement: dose 5 mg/kg. In outline: as §1
Data set [8] concerns Mus musculus. Nature of the data set: The compound was tested in vivo for photosensitizing efficacy in DBA/2 Mice transplanted with SMT/F tumors and the activity is expressed as % response at ( 26-30 days) 24 hours post injection at 5.0 mg/kg concentration. The format is functional, organism-based. The arrangement: dose 5 mg/kg. In a few lines: as §1
The subject of data set [9] is Mus musculus. Kind of data set: The compound was tested in vivo for photosensitizing efficacy in DBA/2 Mice transplanted with SMT/F tumors and the activity is expressed as % response at (11-15 days) 24 hours post injection at 5.0 mg/kg concentration. Format: functional, organism-based. The arrangement: dose 5 mg/kg. In outline:
as §1

In data set [10] the test system is Mus musculus. Nature of the data set: The compound was tested in vivo for photosensitizing efficacy in DBA/2 Mice transplanted with SMT/F tumors and the activity is expressed as % response at (16-20 days) 24 hours post injection at 5.0 mg/kg concentration. Format: functional, organism-based. The arrangement: dose 5 mg/kg. In outline:
as §1

Data set [11] relates to Mus musculus. Nature of the data set: The compound was tested in vivo for photosensitizing efficacy in DBA/2 Mice transplanted with SMT/F tumors and the activity is expressed as % response at ( 6-10 days) 24 hours post injection at 5.0 mg/kg concentration. The format is functional, organism-based. The arrangement: dose 5 mg/kg. In a few lines: as §1
The test system of data set [12] is Mus musculus. Kind of data set: The compound was tested in vivo for photosensitizing efficacy in DBA/2 Mice transplanted with SMT/F tumors and the activity is expressed as % response at (1-5 days) 24 hours post injection at 5.0 mg/kg concentration. The format is functional, organism-based. The arrangement: dose 5 mg/kg. In a few lines:
as §1

Active and inactive are the calls of the source. No cut-off for these calls is given here.

Chain of Albumin (P02768 whole entry): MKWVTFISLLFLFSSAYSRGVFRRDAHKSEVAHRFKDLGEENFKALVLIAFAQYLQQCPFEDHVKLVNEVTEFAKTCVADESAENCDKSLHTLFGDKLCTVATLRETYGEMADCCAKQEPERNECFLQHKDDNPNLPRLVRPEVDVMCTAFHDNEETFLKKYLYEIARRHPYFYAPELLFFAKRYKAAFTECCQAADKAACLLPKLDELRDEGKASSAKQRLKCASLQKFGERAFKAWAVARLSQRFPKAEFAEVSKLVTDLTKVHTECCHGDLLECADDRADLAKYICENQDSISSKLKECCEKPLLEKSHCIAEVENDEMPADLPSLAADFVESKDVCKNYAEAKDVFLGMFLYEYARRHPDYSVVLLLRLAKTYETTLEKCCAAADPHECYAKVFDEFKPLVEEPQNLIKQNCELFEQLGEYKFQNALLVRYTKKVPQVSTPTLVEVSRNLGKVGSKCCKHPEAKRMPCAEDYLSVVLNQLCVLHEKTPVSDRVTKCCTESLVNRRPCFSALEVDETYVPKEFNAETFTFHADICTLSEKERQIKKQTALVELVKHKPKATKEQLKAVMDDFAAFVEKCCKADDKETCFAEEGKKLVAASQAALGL

As for `CCc1c(C)c2[nH]c1cc1[nH]c(cc3nc4c(c5nc(c2C=O)[C@@H](C)[C@@H]5CCC(=O)OC)CCC4=C3C)C(O)(CC)C1(C)O` (stereo partly drawn), the Response entry with Mus musculus [1], in the data set with Mus musculus [2], in the data set with Mus musculus [3], in the data set with Mus musculus [4], with Mus musculus [5] and with Mus musculus [6] was “inactive” each time. In addition, the Binding constant on Albumin is 500000 l M-1.

As to PORFIMER SODIUM, the Response is 50% in the data set on Mus musculus [7]; 50% with Mus musculus [8]; 80% in the data set with Mus musculus [9]; 60% with Mus musculus [10]; 100% in the data set on Mus musculus [11]; 100% with Mus musculus [12].
